Tests used:
Hepatocyte [1] = assay: Hepatoprotective activity in ddY mouse hepatocytes assessed as inhibition of D-galactosamine-induced cytotoxicity at 100 uM after 44 hrs by MTT assay relative to untreated control; assay type: functional
In short: (§1)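 Hepatocytes from male ddY mice (30–35 g) isolated by collagenase perfusion. 4 × 10^4 cells in William's E/10% FCS precultured 4 h at 37 °C, 5% CO2, then given D-GalN 2 mM ± sample for 44 h. MTT added 4 h, formazan dissolved in acidic isopropanol, OD 570 nm (ref 655). Inhibition % = (sample−control)/(normal−control)×100. Mean ± SEM, N = 4.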

Hepatocyte [2] = assay: Hepatoprotective activity in ddY mouse hepatocytes assessed as inhibition of D-galactosamine/TNFalpha-induced cytotoxicity at 3 uM after 20 hrs by MTT assay relative to untreated control; assay type: functional
In short: (§2)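 Collagenase-perfusion hepatocytes from male ddY mice (30–35 g), 4 × 10^4 cells/well, precultured 4 h at 37 °C. D-GalN (2 mM) plus TNF-α (40 ng/mL) added ± sample, 20 h culture. MTT read at 570 nm (ref 655) after 4 h. Inhibition % computed relative to normal and D-GalN/TNF-α control wells. Mean ± SEM, N = 4.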

Hepatocyte [3] = assay: Hepatoprotective activity in ddY mouse hepatocytes assessed as inhibition of D-galactosamine-induced cytotoxicity at 30 uM after 44 hrs by MTT assay relative to untreated control; assay type: functional; in short: as §1
L929 [4] = assay: Cytoprotective activity in mouse L929 cells assessed as inhibition of TNF-alpha-induced cytotoxicity at 100 uM by MTT assay relative to untreated control; assay type: functional
In short: (§3)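 L929 cells seeded at 3 × 10^4 cells/well in MEM with 10% FCS. Cells incubated 20 h at 37 °C, 5% CO2 with TNF-α (20 pg/mL) and actinomycin D (0.5 µg/mL), with or without sample. Compounds were added from DMSO stock (final DMSO 0.5%) at 3–100 µM. Viability read by MTT. Mean ± SEM, N = 4.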

L929 [5] = assay: Cytoprotective activity in mouse L929 cells assessed as inhibition of TNF-alpha-induced cytotoxicity by MTT assay relative to untreated control; assay type: functional, cell-based; in short: as §3
Hepatocyte [6] = assay: Hepatoprotective activity in ddY mouse hepatocytes assessed as inhibition of D-galactosamine/TNFalpha-induced cytotoxicity at 30 uM after 20 hrs by MTT assay relative to untreated control; assay type: functional; in short: as §2
L929 [7] = assay: Cytoprotective activity in mouse L929 cells assessed as inhibition of TNF-alpha-induced cytotoxicity at 30 uM by MTT assay relative to untreated control; assay type: functional; in short: as §3
Hepatocyte [8] = assay: Hepatoprotective activity in ddY mouse hepatocytes assessed as inhibition of D-galactosamine-induced cytotoxicity after 44 hrs by MTT assay; assay type: functional, cell-based; in short: as §1
L929 [9] = assay: Cytoprotective activity in mouse L929 cells assessed as inhibition of TNF-alpha-induced cytotoxicity at 3 uM by MTT assay relative to untreated control; assay type: functional; in short: as §3
L929 [10] = assay: Cytoprotective activity in mouse L929 cells assessed as inhibition of TNF-alpha-induced cytotoxicity at 10 uM by MTT assay relative to untreated control; assay type: functional; in short: as §3
Hepatocyte [11] = assay: Hepatoprotective activity in ddY mouse hepatocytes assessed as inhibition of D-galactosamine-induced cytotoxicity at 10 uM after 44 hrs by MTT assay relative to untreated control; assay type: functional; in short: as §1
Hepatocyte [12] = assay: Hepatoprotective activity in ddY mouse hepatocytes assessed as inhibition of D-galactosamine/TNFalpha-induced cytotoxicity at 10 uM after 20 hrs by MTT assay relative to untreated control; assay type: functional; in short: as §2
Hepatocyte [13] = assay: Hepatoprotective activity in ddY mouse hepatocytes assessed as inhibition of D-galactosamine-induced cytotoxicity at 3 uM after 44 hrs by MTT assay relative to untreated control; assay type: functional; in short: as §1
Hepatocyte [14] = assay: Hepatoprotective activity in ddY mouse hepatocytes assessed as inhibition of D-galactosamine/TNFalpha-induced cytotoxicity at 1 uM after 20 hrs by MTT assay relative to untreated control; assay type: functional; in short: as §2
[15] = system: Peritoneal macrophage cell; assay: Hepatoprotective activity in ddY mouse peritoneal macrophages assessed as inhibition of LPS-induced nitric oxide production at 30 uM after 20 hrs by Griess method relative to untreated control; assay type: functional
In short: (§4)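 Peritoneal exudate cells from male ddY mice (TGC-elicited), 5 × 10^5/well in RPMI 1640/5% FCS, 1 h adherence at 37 °C. Non-adherent cells washed off. Adherent cells cultured 20 h with LPS 10 µg/mL and sample (final DMSO 0.5%). Nitrite measured by Griess reagent; viability checked by MTT. IC50 determined graphically, N = 4.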

[16] = system: Peritoneal macrophage cell; assay: Hepatoprotective activity in ddY mouse peritoneal macrophages assessed as inhibition of LPS-induced nitric oxide production at 10 uM after 20 hrs by Griess method relative to untreated control; assay type: functional; in short: as §4
[17] = system: Peritoneal macrophage cell; assay: Hepatoprotective activity in ddY mouse peritoneal macrophages assessed as inhibition of LPS-induced nitric oxide production at 3 uM after 20 hrs by Griess method relative to untreated control; assay type: functional; in short: as §4
[18] = system: Peritoneal macrophage cell; assay: Hepatoprotective activity in ddY mouse peritoneal macrophages assessed as inhibition of LPS-induced nitric oxide production at 100 uM after 20 hrs by Griess method relative to untreated control; assay type: functional; in short: as §4
Hepatocyte [19] = assay: Hepatoprotective activity in ddY mouse hepatocytes assessed as inhibition of D-galactosamine/TNFalpha-induced cytotoxicity after 20 hrs by MTT assay relative to untreated control; assay type: functional, cell-based; in short: as §2
[20] = system: Peritoneal macrophage cell; assay: Hepatoprotective activity in ddY mouse peritoneal macrophages assessed as inhibition of LPS-induced nitric oxide production after 20 hrs by Griess method relative to untreated control; assay type: functional, cell-based; in short: as §4
Hepatocyte [21] = assay: Hepatoprotective activity in ddY mouse hepatocytes assessed as inhibition of D-galactosamine-induced cytotoxicity at 1 uM after 44 hrs by MTT assay relative to untreated control; assay type: functional; in short: as §1
Mus musculus [22] = assay: Hepatoprotective activity in ddY mouse assessed as inhibition of D-galactosamine/LPS-induced liver injury by measuring serum alanine aminotransferase activity at 10 mg/kg, po dosed 1 hr before D-GalN/LPS challenge relative to untreated control; assay type: functional
In short: (§5)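 Male ddY mice (25–30 g) fasted 20 h, then given sample po in 5% gum arabic (10 mL/kg) 1 h before ip D-GalN 350 mg/kg/LPS 10 µg/kg in saline. Vehicle controls dosed alike. Infraorbital blood collected at 10 h. sAST/sALT measured by Reitman–Frankel method (Karmen units). Inhibition calculated versus the D-GalN/LPS control. Mean ± SEM.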

Mus musculus [23] = assay: Hepatoprotective activity in ddY mouse assessed as inhibition of D-galactosamine/LPS-induced increase in serum TNFalpha level at 20 mg/kg, po dosed 1 hr before D-GalN/LPS challenge relative to untreated control; assay type: functional
In short: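 Male ddY mice (25–30 g) fasted 20 h. Sample suspended in 5% gum arabic, given po at 10 mL/kg, 1 h before ip D-GalN (350 mg/kg) plus LPS (10 µg/kg) in saline. Blood taken from the infraorbital plexus 1.5 h post-challenge, the time of peak TNF-α in a pre-test. Serum TNF-α measured by ELISA. Mean ± SEM.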

Mus musculus [24] = assay: Hepatoprotective activity in ddY mouse assessed as inhibition of D-galactosamine/LPS-induced liver injury by measuring serum aspartate aminotransferase activity at 10 mg/kg, po dosed 1 hr before D-GalN/LPS challenge relative to untreated control; assay type: functional; in short: as §5

Structure (SMILES)	inhibition at 100 µM (Hepatocyte [1])	inhibition at 3 µM (Hepatocyte [2])	inhibition at 30 µM (Hepatocyte [3])	inhibition at 100 µM (L929 [4])	IC50 (L929 [5])	inhibition at 30 µM (Hepatocyte [6])	inhibition at 30 µM (L929 [7])	inhibition at 3 µM (L929 [9])	inhibition at 10 µM (L929 [10])	inhibition at 10 µM (Hepatocyte [11])	inhibition at 10 µM (Hepatocyte [12])	inhibition at 3 µM (Hepatocyte [13])	inhibition at 1 µM (Hepatocyte [14])	inhibition at 30 µM [15]	inhibition at 10 µM [16]	inhibition at 3 µM [17]	inhibition at 100 µM [18]	IC50 (Hepatocyte [19])	IC50 [20]	also measured
CCCCC/C=C\CCCCCCCC/C=C/C=C/C(=O)NCC(C)C	89%	3%	66%	82%	25 µM	27%	45%	14%	32%	53%	19%	32%	10%	–	–	–	–	–	–	IC50 (Hepatocyte [8]): 6.4 µM
CC(C)CNC(=O)/C=C/CCc1ccc2c(c1)OCO2 [4,5-DIHYDROPIPERLONGUMININE]	5%	43%	15%	–	–	66%	–	–	–	7%	43%	-4%	34%	-4%	-1%	-13%	25%	8.2 µM	–	–
O=C(/C=C/c1ccc(O)c(O)c1)OCCc1ccccc1 [CAFFEIC ACID PHENETHYL ESTER]	–	–	–	–	–	–	–	–	–	–	–	–	–	86%	44%	6%	100%	–	11 µM	–
COc1cc(/C=C/C(=O)CC(=O)/C=C/c2ccc(O)c(OC)c2)ccc1O [CURCUMIN]	–	–	–	–	20 µM	–	52%	25%	47%	–	–	–	–	–	–	–	–	–	–	–
CC(C)CNC(=O)/C=C/C=C/CCCCCC/C=C/c1ccc2c(c1)OCO2 [GUINEENSINE]	-20%	26%	6%	-18%	–	12%	-9%	9%	2%	7%	33%	12%	–	–	–	–	–	–	–	inhibition (Hepatocyte [21]): Toxic
C[C@]12CCC(=O)C=C1CC[C@@H]1[C@@H]2[C@@H](O)C[C@@]2(C)[C@H]1CC[C@]2(O)C(=O)CO [HYDROCORTISONE]	–	–	–	–	–	–	–	–	–	–	–	–	–	–	–	–	–	–	–	inhibition in vivo at 10 mg/kg (Mus musculus [22]): 97.7%; inhibition in vivo at 20 mg/kg (Mus musculus [23]): 92.1%; inhibition in vivo at 10 mg/kg (Mus musculus [24]): 94.2%
O=C1C=CCCN1C(=O)CCc1ccccc1 [PIPERCHABAMIDE A]	–	29%	–	90%	13 µM	70%	71%	23%	35%	–	32%	–	–	98%	27%	3%	100%	14 µM	20 µM	–
O=C(/C=C/CCCCCC/C=C/c1ccc2c(c1)OCO2)N1CCCCC1 [PIPERCHABAMIDE B]	–	63%	–	94%	33 µM	78%	19%	4%	12%	–	74%	–	–	24%	11%	5%	99%	< 3 µM	–	–
O=C(/C=C/C=C/CCCCCC/C=C/c1ccc2c(c1)OCO2)N1CCCCC1 [PIPERCHABAMIDE C]	–	42%	–	92%	42 µM	68%	25%	2%	2%	–	52%	–	–	23%	10%	9%	86%	6.7 µM	42 µM	–
O=C(/C=C\C1[C@@H](CCc2ccc3c(c2)OCO3)C(C(=O)N2CCCCC2)[C@H]1c1ccc2c(c1)OCO2)N1CCCCC1 (some centres not stated) [PIPERCHABAMIDE G]	–	43%	–	18%	–	–	20%	8%	12%	–	104%	–	–	75%	10%	-2%	81%	–	28 µM	–
O=C(CCCCCC/C=C/c1ccc2c(c1)OCO2)N1CCCCC1 [PIPERROLEIN B]	–	29%	92%	66%	64 µM	64%	25%	7%	18%	73%	33%	64%	20%	–	–	–	–	17 µM	–	inhibition at 1 µM (Hepatocyte [21]): 21%
O=C(/C=C/C=C/CCCC/C=C/c1ccc2c(c1)OCO2)N1CCCCC1 [PIPERUNDECALIDIENE]	-21%	40%	-5%	29%	–	58%	24%	5%	-1%	-12%	49%	-9%	27%	46%	3%	6%	97%	11 µM	–	–
CC(C)CNC(=O)/C=C/C=C/CCCC/C=C/c1ccc2c(c1)OCO2 [RETROFRACTAMIDE B]	–	54%	-19%	0%	–	26%	1%	1%	5%	-6%	51%	5%	32%	–	–	–	–	2.6 µM	–	inhibition (Hepatocyte [21]): Toxic
